CSC inhib: blocks cancer stem cells | cancer stem cell-like cells viability, luminescence | inhibition, % at 7.5 µM | 1.1% of 300,000 active; in the data active = inhibition above about 75%; tested in HMLE shEcad cells
SKKanGAS inh: inhibitors of SKKanGAS S. pyogenes growth in kanamycin (SK-promoter or general growth effect); BacTiter-Glo, 6 h; inhibition, % at 7.5 µM; 1.3% of 300,000 active;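 active = mean replicate score, as percent of positive control median, at least 50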;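 also: strain carries kanamycin resistance gene driven by streptokinase promoter and grows in 40 µg/ml kanamycin; loss of luminescence reflects streptokinase promoter inhibition or plain growth inhibition; 0% = median of DMSO wells and 100% = positive control at its reference dose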
UPR XBP1 act: adaptive UPR (XBP1) activation | activation, % at 20 µM | 0.33% of 330,000 active | CHO-XBP1 luciferase reporter, IRE1-XBP1 UPR activation, luminescence; percent of tunicamycin response, DMSO as zero | AID 463104;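 active = versus positive control, 20 µM dose yields 30% or more activation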;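 also: 100% = tunicamycin at 10 µg/mL and 0% = DMSO only wells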
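Material: CHO cell line with stable XBP1 luciferase reporter; schedule: 16-18 h cell attachment at 37 °C, then 6 h compound exposure; signal: glow luminescence from Steady-Glo reagent; medium: serum-containing F12 medium, 10% FBS; benchmarks: tunicamycin 10 µg/mL and vehicle-only wells; read-out: percent activation relative to tunicamycin reference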
CHOP UPR activ: apoptotic UPR (CHOP) activation; 0.34% of 330,000 active; CHO-CHOP luciferase reporter, luminescence; percent of tunicamycin response over DMSO baseline; activation, % at 10 µM;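 active = at 10 µM dose, activation of 40% or more, normalized to positive control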;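 also: 100% = tunicamycin at 10 µg/mL and 0% = DMSO alone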
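System: CHO-CHOP luciferase reporter cell line; amount: 500 cells/well; buffer or medium: F12 medium containing 10% fetal bovine serum; incubation: 6 h compound exposure at 37 °C after overnight seeding; measured by: luciferase luminescence after 10 min with Steady-Glo reagent; evaluation: % reporter activation, DMSO baseline versus tunicamycin full activation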
Beta cell apopt: beta cell apoptosis inhibition; INS-1E cytokine-induced death, ATP luminescence, 48 h; percent of positive-control rescue, neutral wells zero; protection from apoptosis, % (no concentration beside the values); 0.8% of 300,000 active; AID 435005;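 active = Every replicate reaches about 75%, or at least half do and their mean reaches it too, limit read from the data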;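 also: 0% = cytokine-treated negative control wells and 100% = positive control rescue; higher means more ATP so stronger rescue from cytokine killing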
Mdm2-MdmX inh: disrupts the human Mdm2-MdmX interaction | O15151+Q00987 | inhibition, % at 8 µM | SaOS-2 split-luciferase Mdm2/MdmX complementation, luminescence | 3% of 330,000 active | AID 485346;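 active = inhibition of at least 50% at 8 µM in the primary screen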
Target sequence (O15151 whole entry, looked up): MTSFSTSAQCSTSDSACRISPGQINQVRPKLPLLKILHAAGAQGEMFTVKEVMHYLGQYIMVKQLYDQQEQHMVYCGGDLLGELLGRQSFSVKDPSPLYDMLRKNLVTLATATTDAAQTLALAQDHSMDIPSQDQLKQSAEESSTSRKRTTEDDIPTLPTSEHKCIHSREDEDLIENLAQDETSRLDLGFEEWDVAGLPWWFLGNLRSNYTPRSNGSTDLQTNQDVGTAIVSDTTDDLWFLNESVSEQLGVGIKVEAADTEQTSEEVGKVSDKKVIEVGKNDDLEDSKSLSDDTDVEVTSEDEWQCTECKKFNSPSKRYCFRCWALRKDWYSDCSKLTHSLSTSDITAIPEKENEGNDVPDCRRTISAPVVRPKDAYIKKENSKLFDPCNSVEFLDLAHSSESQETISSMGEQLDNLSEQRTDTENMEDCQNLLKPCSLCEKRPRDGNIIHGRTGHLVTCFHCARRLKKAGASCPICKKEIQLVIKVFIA
Target sequence (Q00987 whole entry, looked up): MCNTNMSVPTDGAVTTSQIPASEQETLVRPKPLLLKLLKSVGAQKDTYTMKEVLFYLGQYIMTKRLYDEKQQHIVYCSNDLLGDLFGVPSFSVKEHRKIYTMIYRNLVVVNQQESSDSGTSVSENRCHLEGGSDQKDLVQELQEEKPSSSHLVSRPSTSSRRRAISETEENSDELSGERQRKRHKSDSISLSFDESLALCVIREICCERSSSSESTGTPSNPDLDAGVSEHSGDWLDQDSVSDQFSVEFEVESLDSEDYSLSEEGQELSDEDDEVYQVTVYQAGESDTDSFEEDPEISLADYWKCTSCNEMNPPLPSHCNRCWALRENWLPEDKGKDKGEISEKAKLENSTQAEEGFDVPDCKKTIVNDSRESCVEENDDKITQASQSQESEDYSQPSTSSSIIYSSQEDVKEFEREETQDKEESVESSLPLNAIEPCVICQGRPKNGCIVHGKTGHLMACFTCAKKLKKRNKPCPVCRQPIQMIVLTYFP
XBP1 UPR conf: adaptive UPR (XBP1) activation, confirmed | shares compounds with UPR XBP1 act | CHO-XBP1 IRE1-XBP1 luciferase reporter, luminescence | activation, % at 20 µM | 63% of 1,000 active;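 active = reporter signal at least 30% of the positive control's activation in two or more of four replicate wells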;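 also: plate controls were DMSO negative control for no effect and tunicamycin 10 µg/mL positive control for full effect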
Starred values were filed as active, the others as inactive; ? = inconclusive; · = no result shown. This is a sample that favours compounds with a hit; in the whole collection about 4.8% have one here.

SMILES	CSC inhib	SKKanGAS inh	UPR XBP1 act	CHOP UPR activ	Beta cell apopt	Mdm2-MdmX inh	XBP1 UPR conf
O=C(COc1ccc(-n2cnnn2)cc1)Nc1ccc(F)c(F)c1	3	·	-2	1	1	-10	·
CCCCCn1c(N)c(-c2nc3ccccc3o2)c2c([N+](=O)[O-])nn(CC)c(=O)c21	2	8	38*	16	39	33	53*
C[C@@H](CN=[N+]=[N-])CN1CC[C@H](C(C)(C)C)CCC1=O	-11	4	1	-1	-6	-11	·
CCN(CCCc1ccccc1)CCCc1ccccc1	·	1	-6	0	·	-12	·
CCc1cc2c(N=Nc3c(O)[nH]c4ccccc34)ncnc2s1	·	-9	35*	16	2	2	4
COc1ccc(NC(=O)COC(=O)CCCOc2ccc(Cl)cc2Cl)cc1	-12	-5	75*	1	·	3	-1
O=C(NCc1cnn(-c2ccc(F)cc2)c1)C1CCC(=O)N(C2CC2)C1 (stereo not drawn)	-12	-4	-1	1	1	12	·
COc1ccc(/C(C)=N/Nc2cccc(C(=O)O)c2)cc1OC	-6	4	-3	-3	-1	13	·
Cc1ccccc1C(=O)NCC(=O)OC1CCCCC1=O (stereo not drawn)	-12	-9	-1	2	-15	19	·
COc1ccc(NC(=O)CSc2nc3n[nH]c(C)c3c(=N)n2-c2ccc(Cl)c(C)c2)cc1OC	-12	12	34*	8	66	31	17
CC1(C)Cc2nc3oc4c(=O)n(CC(=O)Nc5cccc(Cl)c5)cnc4c3cc2CO1	-5	2	59*	11	11	19	20
CCN(C(=O)CSc1nnnn1C)C1CCS(=O)(=O)C1 (stereo not drawn)	·	·	-1	2	·	20	·
CCOC(=O)C1CCCN(CCC(=O)Nc2cc(OC)ccc2OC)C1 (stereo not drawn)	12	7	-4	0	·	-6	·
O=S1(=O)CCOCCCN1Cc1ccc(Cl)cc1	·	-1	1	0	-4	22	·
Cc1ccc(C(=O)Nc2ccc(S(=O)(=O)N3CCCC3)cc2)o1	-2	3	-2	-2	-11	9	·
CC(C)c1ccc(-c2cc(C(=O)N3N=C(C(F)F)CC3(O)C(F)F)c3ccccc3n2)cc1 (stereo not drawn)	112*	90*	39*	4	38	24	13
CSc1ccccc1NC(=O)c1cc(-c2cccnc2)nc2ccc(Br)cc12	2	10	32*	1	14	34	66*
NCC(c1ccccc1)c1c[nH]c2ccccc12 (stereo not drawn)	-5	-1	-2	1	-10	2	·
Nc1nc(Nc2ccc(Cl)cc2)nc2ccccc12	-3	·	33*	24	28	-129	25
CCOc1ccc(N2C(=O)C(=O)/C(=C(/O)c3ccccc3)C2c2ccccc2[N+](=O)[O-])cc1 (stereo not drawn)	25	9	34*	0	6	29	0
Clc1ccc(C2=Nn3c(nnc3-c3cc(-c4ccccc4)n[nH]3)SC2)cc1	8	-5	66*	14	15	37	51*
N#Cc1ccccc1/C=N/Nc1nc(-c2ccccc2)c2cc(Cl)ccc2n1	·	-1	62*	31	37	14	102*
O=C(Cc1c(Cl)cccc1Cl)OCC(=O)N1CCOCC1	-5	·	6	2	-5	12	·
Cc1ccc2nc(Nc3nc(-c4ccccc4)cc(=O)[nH]3)nc(C)c2c1	-6	95*	67*	5	-1	35	72*
Cc1ccc(C2(c3ccccc3)NC(=O)N(CC(=O)N3CC(=O)Nc4ccccc43)C2=O)cc1C (stereo not drawn)	·	·	0	0	·	40	·
SMILES	CSC inhib	SKKanGAS inh	UPR XBP1 act	CHOP UPR activ	Beta cell apopt	Mdm2-MdmX inh	XBP1 UPR conf
O=C(Cc1ccccc1)c1c[nH]c(C(=O)C(Cl)(Cl)Cl)c1	·	-2	39*	7	·	-4	49*
COc1ccc(Cn2c(-c3ccccc3C)nc3c(c(=O)c4ccccc4n3C)c2=O)cc1	-16	7	41*	8	5	10	2
COc1ccccc1CCN1CCCC(CN(C)C(=O)c2ccoc2)C1 (stereo not drawn)	0	-2	-7	-1	-2	0	·
COc1ccc2oc(-c3ccc(C)c(NC(=O)c4ccc(N5CCOCC5)c([N+](=O)[O-])c4)c3)nc2c1	3	18	119*	8	8	-45	140*
Cc1cccc(C)c1OCc1cc(C(=O)N(Cc2nccn2C)C(C)C)no1	-3	-3	-1	0	-1	19	·
O=C(O)c1ccc(/C=N/NC(=O)c2cc3c(ccc4ccccc43)o2)cc1	-9	33	-1	1	-4	0	·
COc1ccc(OC)c(C2=Nn3c(nnc3-c3ccncc3)SC2)c1	-6	5	2	-1	4	15	·
COc1ccc(Cc2nnc(N/N=C/c3ccc(N(C)C)cc3)[nH]c2=O)cc1OC	-6	9	31*	13	-6	30	51*
CNC(=O)NC(=O)C(c1ccccc1)N(C)CC1COc2ccccc2O1 (stereo not drawn)	-2	9	-3	2	1	16	·
COc1ccccc1N1CCN(CC(=O)Nc2ccccc2C(=O)NCCc2ccccc2)CC1	·	·	0	2	·	23	·
O=C(COc1ccc2c(c1)OCO2)Nc1ccc(Cl)cn1	30	-2	1	3	-4	4	·
NCCOc1ccc(C23CC4CC(CC(C4)C2)C3)cc1	-10	18	97*	14	24	30	93*
COC(=O)c1sc(-c2ccccc2)cc1NC(=O)c1ccc(F)cc1	18	-6	61*	14	·	44	22
O=C(N/N=C/C(Br)=C\c1ccccc1)c1n[nH]c2c1CCC2	·	1	35*	5	56	9	36*
c1coc(CSSCc2ccco2)c1	·	·	23	-2	-6	31	·
O=[N+]([O-])c1cccc(/C=C/c2ccc3cccc(O)c3n2)c1	36	84*	98*	32	33	-18	158*
COc1ccc(CCn2c(=S)[nH]c3cc(C(=O)NCc4ccco4)ccc3c2=O)cc1OC	·	?	62*	5	36	13	66*

Screening data deposited in PubChem BioAssay by several laboratories.
